Assay results pooled from the literature.
Lines come from different studies, so protocols differ.
Effect on: cell growth or viability

The IC50 of `CNC(=O)c1cc(Oc2ccc(NC(=O)Nc3ccc(Cl)c(C(F)(F)F)c3)cc2)ccn1` is reported as 15.8 µM (BEAS-2B; MTT; 24 h).
With `c1ccc2c(c1)ncn2Cn1cncn1` the IC50 was 264 µM (BEAS-2B; MTT; 24 h).
`Fc1ccc2c(-c3nnc(Cc4ccccc4)[nH]3)nn(Cc3ccc(Cl)cc3Cl)c2c1` has an IC50 of 584 µM (human Fibroblast; 48 h).
`OC1CCN(c2ccc(/C=N/NC(=S)Nc3ccc(Cl)cc3)cc2)CC1` gave an IC50 of 13.7 µM (BEAS-2B; MTT; 24 h).
For `C/C(=N\CCNCC/N=C(\C)c1c(O)c2ccccc2oc1=O)c1c(O)c2ccccc2oc1=O`, the IC50 was 13.3 µM (BEAS-2B; MTT; 48 h).
`c1ccc(-c2noc(-c3nn(Cc4ccncc4)c4ccccc34)n2)cc1` has an IC50 of 51.4 µM (human Fibroblast; 48 h).
`Cc1ccc(Cn2nc(-c3ccc(CO)o3)c3ccccc32)cc1` gave an IC50 of 1.7 µM (RBE; ATP luminescence).
`C/C(=N\C1CCCCC1/N=C(\C)c1c(O)c2ccccc2oc1=O)c1c(O)c2ccccc2oc1=O` (stereo not drawn) has an IC50 of 5.46 µM (BEAS-2B; MTT; 48 h).
`COc1cccc(Cn2nc(-c3ccc(CO)o3)c3ccccc32)c1` has an IC50 of 0.468 µM (RBE; ATP luminescence).
`Cc1nc2ccc(-c3ccc(OCc4ccccc4)c(F)c3)cc2c(O)c1C(=O)O` has an IC50 of no less than 100 µM (MDA-MB-468; MTT; 48 h).
The IC50 of `OCc1ccc(-c2nn(Cc3cccc(Cl)c3)c3ccccc23)o1` is reported as 1.41 µM (RBE; ATP luminescence).
For `CN1CCC(NC2CCc3[nH]c4c(C(N)=O)ccc(-c5ccccc5Cl)c4c3C2)CC1` (stereo not drawn), the IC50 was 0.0172 µM (SGC-7901; 96 h).
`Cc1nnc(-c2nn(Cc3ccc(Cl)cc3Cl)c3ccccc23)o1` has an IC50 of 97.5 µM (human Fibroblast; 48 h).
For `OCc1ccc(N2CCc3cccc(F)c3C2)cc1Cl`, the IC50 was less than 0.2 µM (RBE; ATP luminescence).
`c1ccc(Cn2nc(-c3nc(-c4ccccc4)n[nH]3)c3ccccc32)cc1` has an IC50 of 72.6 µM (human Fibroblast; 48 h).
With `COc1cc(Cn2nc(-c3ccc(CO)o3)c3ccccc32)ccn1` the IC50 was 0.38 µM (RBE; ATP luminescence).
`COc1ccc2c(-c3nc(-c4ccccc4)no3)nn(Cc3ccncc3)c2c1` has an IC50 of 123 µM (human Fibroblast; 48 h).
The IC50 of `COc1ccc(NC(=S)N/N=C/c2ccc(N3CCC(O)CC3)cc2)cc1` is reported as 17.5 µM (BEAS-2B; MTT; 24 h).
The IC50 of `Clc1ccc(Cn2nc(-c3nc(-c4ccccc4)no3)c3ccccc32)c(Cl)c1` is reported as 164 µM (human Fibroblast; 48 h).
The IC50 of `OCn1ccnc1` is reported as greater than 800 µM (BEAS-2B; MTT; 24 h).
The IC50 of `O=C(O)c1nn(Cc2ccc(Cl)cc2Cl)c2ccccc12` is reported as 259 µM (human Fibroblast; 48 h).
`CC(c1ccccc1)n1nc(-c2ccc(CO)o2)c2ccccc21` (stereo not drawn) gave an IC50 of 4.17 µM (RBE; ATP luminescence).
For `COc1cccc2c1C(=O)c1c(O)c3c(c(O)c1C2=O)C[C@@](O)(C(=O)CO)C[C@@H]3O[C@H]1C[C@H](N)[C@H](O)[C@H](C)O1`, the IC50 was 0.256 µM (SGC-7901; 96 h).
`CCOC(=O)c1c(C)nc2ccc(-c3ccc(F)cc3)cc2c1O` gave an IC50 of 5 µM (MDA-MB-468; MTT; 48 h).
`Nc1nc2cc(CC[C@H]3C[C@@H](n4ccc5c(N)ncnc54)[C@H](O)[C@@H]3O)ccc2cc1Br` has an IC50 of greater than 100 µM (MDA-MB-435S; CCK-8; 72 h).
`CCOC(=O)c1c(C)nc2ccc(-c3ccc(OCc4ccccc4)c(F)c3)cc2c1O` has an IC50 of 2 µM (MDA-MB-468; MTT; 48 h).
`OC1CCN(c2ccc(/C=N/NC(=S)Nc3ccc(Br)cc3)cc2)CC1` gave an IC50 of 19.8 µM (BEAS-2B; MTT; 24 h).
With `FC(F)(F)c1ccc(-c2nnc(-c3nn(Cc4ccc(Cl)cc4Cl)c4ccccc34)o2)cc1` the IC50 was 100 µM (human Fibroblast; 48 h).
`CCc1nc(C(N)=O)c(Nc2ccc(N3CCC(N4CCN(C)CC4)CC3)c(OC)c2)nc1NC1CCOCC1` has an IC50 of 0.025 µM (MV4-11; resazurin).
With `C/C(=N\C(=N)/N=C(\C)c1c(O)c2ccccc2oc1=O)c1c(O)c2ccccc2oc1=O` the IC50 was 44.5 µM (BEAS-2B; MTT; 48 h).
`CC(=O)ON=C1C=CC(=C(C#N)c2ccccc2)C=C1` gave an IC50 of 25.9 µg/mL (human Fibroblast; MTT; 24 h).
`Cc1nc2ccc(-c3cccc(F)c3)cc2c(O)c1C(=O)O` has an IC50 of no less than 100 µM (MDA-MB-468; MTT; 48 h).
`OCc1ccc(-c2nn(Cc3ccccc3)c3ncccc23)o1` gave an IC50 of 15.5 µM (RBE; ATP luminescence).
For `Cc1cccc(C)c1NC(=S)N/N=C/c1ccc(N2CCC(O)CC2)cc1`, the IC50 was 12.7 µM (BEAS-2B; MTT; 24 h).
For `Cc1nc2ccc(-c3ccc(F)c(F)c3)cc2c(O)c1C(=O)O`, the IC50 was no less than 100 µM (MDA-MB-468; MTT; 48 h).
`CNCc1ccc(-c2nn(Cc3ccccc3)c3ccccc23)o1` gave an IC50 of 21.4 µM (RBE; ATP luminescence).
